Experimental findings from ChEMBL document CHEMBL4190404, “Synthesis and characterization of amino acid substituted sunitinib analogues for the treatment of AML” (Bioorg Med Chem Lett, 2018) are described below.

≈ marks a conversion by molar mass, not a printed value.

Series [1] in a line: Aqueous solubility in pH 7.4 phosphate buffer at 120 uM after 24 hrs by HPLC method. The format is physicochemical.
The nature of series [2]: Aqueous solubility in pH 5.5 phosphate buffer at 120 uM after 24 hrs by HPLC method. Conditions: phosphate buffer, pH 5.5. It counts as physicochemical.
Series [3] concerns Receptor-type tyrosine-protein kinase FLT3 (Homo sapiens), P36888 [UNDEFINED MUTATION]. As to the kind of experiment: Inhibition of FLT3 ITD mutant (unknown origin) using TAMRA-Src- tide as substrate at 12.5 uM after 1 hr by fluorescence polarization assay relative to control. The method, boiled down:
(§1)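 FLT3-ITD kinase inhibition by fluorescence polarization IMAP assay; each compound tested at 12.5 and 1.25 μM; percent inhibition, average of two parallel measurements.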
For orientation: Fluorescence polarisation rises when a labelled molecule tumbles more slowly, as on binding a larger partner.

Series [4] shares this test system. Put plainly: Inhibition of FLT3 ITD mutant (unknown origin) using TAMRA-Src- tide as substrate at 1.25 uM after 1 hr by fluorescence polarization assay relative to control. In a few lines: as §1
A short description of series [5]: Lipophilicity, chromatographic hydrophobicity index of the compound at pH 7.4 by HPLC method. The format is physicochemical. As to conditions: buffer. In a few lines:
(§2)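 RP-HPLC with buffer/acetonitrile gradient elution; CHI profile at starting pH 10.5, 7.4, 5.5 and 1.2; values given as average of the compound group.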

Series [6] in a line: Lipophilicity, chromatographic hydrophobicity index of the compound at pH 5.5 by HPLC method. Conditions: buffer. It counts as physicochemical. The method, boiled down: as §2
Series [7] can be described thus: Lipophilicity, chromatographic hydrophobicity index of the compound at pH 1.2 by HPLC method. It counts as physicochemical. Conditions: buffer. In a few lines:
as §2

The conditions of series [8]: buffer, pH 10.5.
In the next series the test system is MV4-11. Put plainly: Antiproliferative activity against human MV4-11 cells after 72 hrs by Celltiter-Glo luminescent cell viability assay. It counts as functional, cell-based. Conditions: MV4-11, 72 h. The method, boiled down: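 MV4-11 leukaemia cells, 72 h proliferation assay, luminescence read-out; IC50 determined from concentration–response.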
For orientation: Cellular ATP, detected with luciferase, serves as a proxy for viable cell number.

Chain of Receptor-type tyrosine-protein kinase FLT3 (Homo sapiens), P36888 [UNDEFINED MUTATION] (P36888 whole entry, looked up, change not shown): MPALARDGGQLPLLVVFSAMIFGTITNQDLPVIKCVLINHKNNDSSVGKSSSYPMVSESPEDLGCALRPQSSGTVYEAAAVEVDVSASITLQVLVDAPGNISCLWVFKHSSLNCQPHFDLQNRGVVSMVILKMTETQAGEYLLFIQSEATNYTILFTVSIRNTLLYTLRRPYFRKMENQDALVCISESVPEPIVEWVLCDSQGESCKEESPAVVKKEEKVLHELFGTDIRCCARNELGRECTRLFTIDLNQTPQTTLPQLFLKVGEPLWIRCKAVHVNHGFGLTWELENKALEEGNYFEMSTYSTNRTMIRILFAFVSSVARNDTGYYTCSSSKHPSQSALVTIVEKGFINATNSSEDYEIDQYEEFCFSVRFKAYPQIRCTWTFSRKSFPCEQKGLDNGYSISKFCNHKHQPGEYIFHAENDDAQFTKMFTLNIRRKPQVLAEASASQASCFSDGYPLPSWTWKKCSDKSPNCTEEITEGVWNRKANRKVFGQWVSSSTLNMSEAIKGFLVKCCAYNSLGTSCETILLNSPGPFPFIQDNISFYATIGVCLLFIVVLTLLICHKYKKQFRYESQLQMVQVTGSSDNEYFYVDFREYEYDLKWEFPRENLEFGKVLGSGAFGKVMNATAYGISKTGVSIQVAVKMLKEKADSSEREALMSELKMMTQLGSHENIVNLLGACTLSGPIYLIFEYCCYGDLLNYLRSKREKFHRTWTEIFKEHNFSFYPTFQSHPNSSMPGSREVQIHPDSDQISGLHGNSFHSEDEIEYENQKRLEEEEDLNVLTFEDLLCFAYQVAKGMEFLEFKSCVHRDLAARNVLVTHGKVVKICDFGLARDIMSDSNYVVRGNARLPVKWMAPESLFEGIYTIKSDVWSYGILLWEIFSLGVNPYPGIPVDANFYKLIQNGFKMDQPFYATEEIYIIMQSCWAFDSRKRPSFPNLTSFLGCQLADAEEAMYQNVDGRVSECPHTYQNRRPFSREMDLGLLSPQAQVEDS

Consider `CCOC(=O)c1c(C)[nH]c(/C=C2\C(=O)Nc3ccc(C(=O)N[C@@H](CCC(=O)OC)C(=O)OC)cc32)c1C`, for which the solubility at 24 h, 120 µM in [1] and in series [2] was less than 1 µM each time. Further, the inhibition (in general, the change of the read-out against control, counted positive when it falls) in series [3] was 76.7%; in series [4] it was 30.2%. Also, the CHI in series [5], in [6], in series [7] and in series [8] was 84 in each case.
With `COC(=O)[C@@H](Cc1ccccc1)NC(=O)c1ccc2c(c1)/C(=C/c1[nH]c(C)c(C(=O)N[C@H](Cc3ccccc3)C(=O)O)c1C)C(=O)N2`, the inhibition in [3] is greater than 100%; in [4], 28.9%. Further, the IC50 (commonly the concentration that gives 50% inhibition) in the series on MV4-11 stood at 19.7 µM.
`COC(=O)CC[C@H](NC(=O)c1c(C)[nH]c(/C=C2\C(=O)Nc3ccc(C(=O)N[C@@H](Cc4ccccc4)C(=O)O)cc32)c1C)C(=O)OC`: the results for the solubility at 24 h, 120 µM in series [1] and in [2] were no less than 120 µM and 60 µM (≈ 37.8 µg/mL), respectively. For the same compound, the inhibition in series [3] is greater than 100%; in [4] it was 98.7%. Also, the CHI worked out at 50 in [5], 50 in series [6], 68 in [7] and 47 in [8].
As to `COC(=O)CC[C@@H](NC(=O)c1ccc2c(c1)/C(=C/c1[nH]c(C)c(C(=O)N[C@H](Cc3ccccc3)C(=O)OC)c1C)C(=O)N2)C(=O)OC`, the inhibition in series [3] was determined as 32.8%; in series [4], 12.1%. Further, in the series with MV4-11, inhibition was half-maximal at 10.3 µM (IC50).
Consider `COC(=O)[C@H](Cc1ccccc1)NC(=O)c1c(C)[nH]c(/C=C2\C(=O)Nc3ccc(C(=O)N[C@H](Cc4ccccc4)C(=O)OC)cc32)c1C`, for which the inhibition in [3] is 70.3%; in series [4], 29%. Also, the IC50 in the series with MV4-11 was determined as 2.5 µM.
In the same order, the values of `COC(=O)c1ccc2c(c1)/C(=C/c1[nH]c(C)c(C(=O)N[C@H](Cc3ccccc3)C(=O)OC)c1C)C(=O)N2` are 80.6%, 47% and 0.3 µM.
Consider `CCN(CC)CCNC(=O)c1c(C)[nH]c(/C=C2\C(=O)Nc3ccc(F)cc32)c1C` [SUNITINIB], for which the solubility at 24 h, 120 µM in series [1] and in series [2] was no less than 120 µM each time. For the same compound, the inhibition came out at 94.8% in [3] and 92.3% in series [4]. The same compound registered an IC50 in the series on MV4-11 of less than 0.01 µM. Besides, the CHI in series [5] is recorded as 57; in [6], 55; in series [7], 51.
With `COC(=O)[C@H](Cc1ccccc1)NC(=O)c1ccc2c(c1)/C(=C/c1[nH]c(C)c(C(=O)N[C@H](Cc3ccccc3)C(=O)O)c1C)C(=O)N2`, the inhibition is greater than 100% in series [3] and 89.6% in series [4]. The compound also displayed an IC50 in the series on MV4-11 of 18.1 µM.
In the same order, the values of `COC(=O)CC[C@@H](NC(=O)c1c(C)[nH]c(/C=C2\C(=O)Nc3ccc(C(=O)N[C@H](Cc4ccccc4)C(=O)OC)cc32)c1C)C(=O)OC` are 63.8%, 37.9% and 1.6 µM.
The like results for `COC(=O)c1ccc2c(c1)/C(=C/c1[nH]c(C)c(C(=O)N[C@H](Cc3ccccc3)C(=O)O)c1C)C(=O)N2` were, in that order, greater than 100%, 91% and 3.9 µM.
`COC(=O)CC[C@H](NC(=O)c1c(C)[nH]c(/C=C2\C(=O)Nc3ccc(C(=O)N[C@H](Cc4ccccc4)C(=O)OC)cc32)c1C)C(=O)OC`: the inhibition was 88.4% in series [3] and 35.3% in [4]. In addition, the concentration for half-maximal inhibition (IC50) with MV4-11 amounted to 3.2 µM.
Regarding `Cc1[nH]c(/C=C2\C(=O)Nc3ccc(C(=O)O)cc32)c(C)c1C(=O)N[C@@H](Cc1ccccc1)C(=O)O`, the solubility (in general, the concentration that dissolves in the medium under given conditions) at 24 h, 120 µM in series [1] is no less than 120 µM; in [2], 110 µM (≈ 52.1 µg/mL). Further, the figures for the inhibition in series [3] and in series [4] were greater than 100% and 100%, respectively. Moreover, the CHI in series [5] came to 29; in [6], 35; in series [7], 61; in series [8] it was 24.
`COC(=O)CC[C@@H](NC(=O)c1c(C)[nH]c(/C=C2\C(=O)Nc3ccc(C(=O)OC)cc32)c1C)C(=O)OC`: the values for the inhibition in [3] and in series [4] were 93.5% and 88.3%, respectively. It took 1.3 µM to reach half-maximal inhibition with MV4-11 (IC50).
Turning to `Cc1[nH]c(/C=C2\C(=O)Nc3ccc(C(=O)N[C@@H](Cc4ccccc4)C(=O)O)cc32)c(C)c1C(=O)N[C@@H](Cc1ccccc1)C(=O)O`, the solubility at 24 h, 120 µM is no less than 120 µM in series [1] and 110 µM (≈ 68.3 µg/mL) in [2]. Further, the inhibition was greater than 100% in series [3] and 98.7% in series [4]. The CHI in [5] is 39; in series [6] it was 40; in series [7], 70; in series [8], 36.
For the compound `COC(=O)CC[C@H](NC(=O)c1ccc2c(c1)/C(=C/c1[nH]c(C)c(C(=O)O)c1C)C(=O)N2)C(=O)OC`, the solubility at 24 h, 120 µM in [1] was 100 µM (≈ 48.3 µg/mL); in series [2] it was less than 5 µM. The inhibition stood at 28.8% in [3] and 58.7% in [4]. Further, the CHI turned out to be 42 in series [5], 54 in [6], 59 in series [7] and 34 in series [8].
Take `COC(=O)[C@H](Cc1ccccc1)NC(=O)c1c(C)[nH]c(/C=C2\C(=O)Nc3ccc(C(=O)N[C@@H](Cc4ccccc4)C(=O)O)cc32)c1C`: the solubility at 24 h, 120 µM in series [1] turned out to be 50 µM (≈ 31.7 µg/mL); in series [2] it was 20 µM (≈ 12.7 µg/mL). Moreover, the inhibition was greater than 100% in series [3] and 94.8% in series [4]. Besides, the CHI in [5] was 60; in [6], 60; in series [7] it was 81; in [8], 58.
With `COC(=O)CC[C@@H](NC(=O)c1c(C)[nH]c(/C=C2\C(=O)Nc3ccc(C(=O)N[C@@H](Cc4ccccc4)C(=O)OC)cc32)c1C)C(=O)OC`, the inhibition in series [3] was found to be 94.8%; in series [4], 53.5%. Also, in the series with MV4-11, it took 25.4 µM to reach half-maximal inhibition (IC50).
Take `COC(=O)CC[C@@H](NC(=O)c1ccc2c(c1)/C(=C/c1[nH]c(C)c(C(=O)N[C@@H](Cc3ccccc3)C(=O)OC)c1C)C(=O)N2)C(=O)OC`: the inhibition in series [3] came to 49.6%; in series [4], 8.2%. The same compound returned an IC50 with MV4-11 of 16.8 µM.
For the compound `COC(=O)CC[C@H](NC(=O)c1ccc2c(c1)/C(=C/c1[nH]c(C)c(C(=O)N[C@H](Cc3ccccc3)C(=O)OC)c1C)C(=O)N2)C(=O)OC`, the inhibition worked out at 78% in [3] and 31.5% in series [4]. Besides, in the series on MV4-11, the IC50 was greater than 30 µM.
As to `CCOC(=O)c1c(C)[nH]c(/C=C2\C(=O)Nc3ccc(C(=O)N[C@H](Cc4ccccc4)C(=O)OC)cc32)c1C`, the inhibition in [3] is 92.2%; in [4], 61.3%. Also, in the series on MV4-11, half-maximal inhibition (IC50) required 1.3 µM.
For the compound `COC(=O)[C@@H](Cc1ccccc1)NC(=O)c1ccc2c(c1)/C(=C/c1[nH]c(C)c(C(=O)N[C@H](Cc3ccccc3)C(=O)OC)c1C)C(=O)N2`, the inhibition in [3] came out at 85.8%; in series [4] it was 35.4%. In addition, the IC50 with MV4-11 came out at 2.9 µM.
In the case of `COC(=O)[C@H](Cc1ccccc1)NC(=O)c1ccc2c(c1)/C(=C/c1[nH]c(C)c(C(=O)N[C@H](Cc3ccccc3)C(=O)OC)c1C)C(=O)N2`, the inhibition in [3] worked out at 67.7%; in series [4] it was 35.4%. In the series with MV4-11, this compound had an IC50 of 3.3 µM.
In the same order, the values of `COC(=O)[C@@H](Cc1ccccc1)NC(=O)c1ccc2c(c1)/C(=C/c1[nH]c(C)c(C(=O)O)c1C)C(=O)N2` are 27.5%, 76.7% and 0.6 µM.
